According to ChEMBL document CHEMBL3414483, “New heterocyclic hybrids of pyrazole and its bioisosteres: design, synthesis and biological evaluation as dual acting antimalarial-antileishmanial agents” (Eur J Med Chem, 2015):
≈ marks a conversion by molar mass, not a printed value.

Columns and labels:
Plasmodium berghei [1] = assay: Antimalarial activity against Plasmodium berghei str. ANKA infected in Swiss albino mouse assessed as parasitemia at 0.048 mmol/kg/day, po qd […] by microscopic analysis relative to control; format: functional
Procedure, shortened: (§1)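 Four-day suppressive test. Mice were infected iv on day 0 with 0.2 ml of 2 × 10^7 P. berghei ANKA-parasitized erythrocytes from a donor mouse, diluted in saline. From 2 h post-infection they were dosed orally at 0.048 mmol/kg/day for days 0–3, five mice per group. The vehicle was 7% Tween and 3% ethanol in water. On day 4, Giemsa smears were scored over 5 fields of about 100 RBC each. Suppression was calculated relative to the vehicle group, taken as 100%.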

Plasmodium berghei [2] = assay: Antimalarial activity against Plasmodium berghei str. ANKA infected in Swiss albino mouse assessed as supression of parasitemia at 0.048 mmol/kg/day, po qd for 3 days by microscopic analysis relative to control; format: functional; procedure, shortened: as §1
Plasmodium berghei [3] = assay: Antimalarial activity against Plasmodium berghei str. ANKA infected in Swiss albino mouse assessed as survival at 0.048 mmol/kg/day, po qd for 3 days by microscopic analysis relative to control; format: functional
Procedure, shortened: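 P. berghei ANKA infected mice, 4-day suppressive test. Day 0: 0.2 ml of 2 x 10^7 parasitized erythrocytes given i.v. (donor blood, 20-30% parasitemia, diluted in saline). Oral dosing at 0.048 mmol/kg/day from 2 h post-infection, then days 1-3 at 24 h intervals. Vehicle 7% Tween, 3% ethanol in water. Five mice/group. Survival time recorded per mouse; mean compared with vehicle group.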

Leishmania aethiopica [4] = assay: Antileishmanial activity against promastigote stage of Leishmania aethiopica after 24 hrs by alamar blue staining-based […]; format: functional, organism-based
Procedure, shortened: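 L. aethiopica promastigotes, 3 × 10^6 per well, given compounds from DMSO stocks in three-fold dilutions at 10 to 0.04 µg/ml (final DMSO ≤0.1%), in duplicate, at room temperature (21 ± 1 °C). Alamar blue (resazurin) was added after 24 h and absorbance read 48 h later at 540 and 630 nm. Negative control was parasites, medium and DMSO.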

Leishmania aethiopica [5] = assay: Antileishmanial activity against amastigote stage of Leishmania aethiopica after 72 hrs by resazurin staining-based fluorescence assay; format: functional, organism-based
Procedure, shortened: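 Axenic L. aethiopica amastigotes (50 µl of 2 × 10^7 cells/ml) exposed to serial dilutions at final 0.04–10 µg/ml for 72 h at 31 °C, humidified, 5% CO₂. Resazurin was added at 68 h and fluorescence read at 72 h (ex 530/em 590 nm). EC50 from sigmoidal dose–response fits, mean ± SD of triplicate experiments run in duplicate. Controls were medium alone and 1% DMSO.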

Work on `Cc1ccc(-c2nn(-c3ccc(Br)cc3)cc2/C=N/N=c2/scc(-c3ccc(Br)cc3)n2-c2ccccc2)cc1` yielded an Activity (Plasmodium berghei [1]) of 14%, an Activity (Plasmodium berghei [2]) of 83.72% and a Survival (Plasmodium berghei [3]) of 11.22 days. For the same compound, the IC50 (Leishmania aethiopica [4]) was 4.06 µg/mL (≈ 6.07 µM) and the IC50 (Leishmania aethiopica [5]) was 2.21 µg/mL (≈ 3.3 µM).

With `Cc1ccc(-c2nn(-c3ccc(Br)cc3)cc2/C=C/C(=O)c2ccccc2)cc1` the Activity (Plasmodium berghei [1]) was 22%, the Activity (Plasmodium berghei [2]) was 74.42% and the Survival (Plasmodium berghei [3]) was 11.8 days. It also gave an IC50 (Leishmania aethiopica [4]) of 1.03 µg/mL (≈ 2.32 µM) and an IC50 (Leishmania aethiopica [5]) of 1.01 µg/mL (≈ 2.28 µM).

`CCCCCCCCCCCCCCCCOP(=O)([O-])OCC[N+](C)(C)C` [MILTEFOSINE] gave an IC50 (Leishmania aethiopica [4]) of 3.19 µg/mL (≈ 7.83 µM) and an IC50 (Leishmania aethiopica [5]) of 0.3 µg/mL (≈ 0.736 µM).

With `O=[N+]([O-])c1ccc(-c2nn(-c3ccc(Br)cc3)cc2/C=N/N=c2/scc(-c3ccc(Br)cc3)n2-c2ccccc2)cc1` the Activity (Plasmodium berghei [1]) was 28%, the Activity (Plasmodium berghei [2]) was 67.44% and the Survival (Plasmodium berghei [3]) was 12.26 days. It also gave an IC50 (Leishmania aethiopica [4]) of 2.9 µg/mL (≈ 4.14 µM) and an IC50 (Leishmania aethiopica [5]) of 1.07 µg/mL (≈ 1.53 µM).

`Cc1ccc(-c2nn(-c3ccc(C)cc3)cc2/C=N/N=C2/SCC(=O)N2c2ccccc2)cc1` gave an Activity (Plasmodium berghei [1]) of 10%, an Activity (Plasmodium berghei [2]) of 88.37% and a Survival (Plasmodium berghei [3]) of 10.64 days. The IC50 (Leishmania aethiopica [4]) was 0.882 µg/mL (≈ 1.89 µM) and the IC50 (Leishmania aethiopica [5]) was 0.58 µg/mL (≈ 1.25 µM).

`O=[N+]([O-])c1ccc(-c2nn(-c3ccc(Br)cc3)cc2C2CC(c3ccccc3)=NN2c2ccccc2)cc1` (configuration not stated) was tested, and the Activity (Plasmodium berghei [1]) was 32%, the Activity (Plasmodium berghei [2]) was 62.79% and the Survival (Plasmodium berghei [3]) was 9.84 days. It also gave an IC50 (Leishmania aethiopica [4]) of 3.85 µg/mL (≈ 6.82 µM) and an IC50 (Leishmania aethiopica [5]) of 2.01 µg/mL (≈ 3.56 µM).

Work on `CCC(=O)N1N=C(c2ccccc2)CC1c1cn(-c2ccc(Br)cc2)nc1-c1ccc(C)cc1` (configuration not stated) yielded an Activity (Plasmodium berghei [1]) of 42%, an Activity (Plasmodium berghei [2]) of 51.16% and a Survival (Plasmodium berghei [3]) of 6.86 days. For the same compound, the IC50 (Leishmania aethiopica [4]) was 2.04 µg/mL (≈ 3.98 µM) and the IC50 (Leishmania aethiopica [5]) was 1.79 µg/mL (≈ 3.49 µM).

Compound `Cc1ccc(-c2nn(-c3ccc(Br)cc3)cc2/C=N/NC(=S)Nc2ccccc2)cc1` has an Activity (Plasmodium berghei [1]) of 30%, an Activity (Plasmodium berghei [2]) of 65.12% and a Survival (Plasmodium berghei [3]) of 8.84 days. For the same compound, the IC50 (Leishmania aethiopica [4]) was 3.62 µg/mL (≈ 7.39 µM) and the IC50 (Leishmania aethiopica [5]) was 2.41 µg/mL (≈ 4.91 µM).

`CC(=O)N(C1=NN(C(C)=O)C(c2cn(-c3ccc(C)cc3)nc2-c2ccc([N+](=O)[O-])cc2)S1)c1ccccc1` (configuration not stated) was tested, and the Activity (Plasmodium berghei [1]) was 18%, the Activity (Plasmodium berghei [2]) was 79.07% and the Survival (Plasmodium berghei [3]) was 10.4 days. For the same compound, the IC50 (Leishmania aethiopica [4]) was 0.846 µg/mL (≈ 1.57 µM) and the IC50 (Leishmania aethiopica [5]) was 1.21 µg/mL (≈ 2.24 µM).

With `Cc1ccc(-n2cc(C=O)c(-c3ccc([N+](=O)[O-])cc3)n2)cc1` the Activity (Plasmodium berghei [1]) was 32%, the Activity (Plasmodium berghei [2]) was 62.79% and the Survival (Plasmodium berghei [3]) was 7.28 days. For the same compound, the IC50 (Leishmania aethiopica [4]) was 3.64 µg/mL (≈ 11.9 µM) and the IC50 (Leishmania aethiopica [5]) was 1.56 µg/mL (≈ 5.08 µM).

With `Cc1ccc(-c2nn(-c3ccc(Br)cc3)cc2C2CC(c3ccccc3)=NN2c2ccccc2)cc1` (configuration not stated) the Activity (Plasmodium berghei [1]) was 22%, the Activity (Plasmodium berghei [2]) was 74.42% and the Survival (Plasmodium berghei [3]) was 10.64 days. It also gave an IC50 (Leishmania aethiopica [4]) of 2.91 µg/mL (≈ 5.46 µM) and an IC50 (Leishmania aethiopica [5]) of 1.24 µg/mL (≈ 2.32 µM).

For `Cc1ccc(-c2nn(-c3ccc(C)cc3)cc2/C=N/NC(=S)Nc2ccccc2)cc1`, the Activity (Plasmodium berghei [1]) was 34%, the Activity (Plasmodium berghei [2]) was 60.47% and the Survival (Plasmodium berghei [3]) was 9.23 days. The IC50 (Leishmania aethiopica [4]) was 3.01 µg/mL (≈ 7.08 µM) and the IC50 (Leishmania aethiopica [5]) was 2.26 µg/mL (≈ 5.31 µM).

Compound `CCC(=O)N1N=C(c2ccccc2)CC1c1cn(-c2ccc(C)cc2)nc1-c1ccc(C)cc1` (configuration not stated) has an Activity (Plasmodium berghei [1]) of 38%, an Activity (Plasmodium berghei [2]) of 55.81% and a Survival (Plasmodium berghei [3]) of 8.84 days. It also gave an IC50 (Leishmania aethiopica [4]) of 1.6 µg/mL (≈ 3.57 µM) and an IC50 (Leishmania aethiopica [5]) of 1.02 µg/mL (≈ 2.27 µM).

`CC(=O)N(C1=NN(C(C)=O)C(c2cn(-c3ccc(Br)cc3)nc2-c2ccc(C)cc2)S1)c1ccccc1` (configuration not stated) showed an Activity (Plasmodium berghei [1]) of 12%, an Activity (Plasmodium berghei [2]) of 86.05% and a Survival (Plasmodium berghei [3]) of 12.68 days. For the same compound, the IC50 (Leishmania aethiopica [4]) was 0.468 µg/mL (≈ 0.815 µM) and the IC50 (Leishmania aethiopica [5]) was 0.74 µg/mL (≈ 1.29 µM).

With `O=Cc1cn(-c2ccc(Br)cc2)nc1-c1ccc([N+](=O)[O-])cc1` the Activity (Plasmodium berghei [1]) was 35%, the Activity (Plasmodium berghei [2]) was 59.3% and the Survival (Plasmodium berghei [3]) was 8.71 days. For the same compound, the IC50 (Leishmania aethiopica [4]) was 4.84 µg/mL (≈ 13 µM) and the IC50 (Leishmania aethiopica [5]) was 2.03 µg/mL (≈ 5.45 µM).

With `CC(=O)N1N=C(c2ccccc2)CC1c1cn(-c2ccc(Br)cc2)nc1-c1ccc([N+](=O)[O-])cc1` (configuration not stated) the Activity (Plasmodium berghei [1]) was 26%, the Activity (Plasmodium berghei [2]) was 69.77% and the Survival (Plasmodium berghei [3]) was 6.62 days. The IC50 (Leishmania aethiopica [4]) was 1.09 µg/mL (≈ 2.05 µM) and the IC50 (Leishmania aethiopica [5]) was 0.89 µg/mL (≈ 1.68 µM).
